Tests used:
[1] = target: T1, Nicotinamide phosphoribosyltransferase (Homo sapiens, UniProt P43490); assay: Inhibition of recombinant NAMPT (unknown origin) using nicotinamide as substrate measured every 5 mins for 30 mins in presence of recombinant NMNAT1
NCI-H1975 = assay: Cytotoxicity against human NCI-H1975 cells assessed as cell growth inhibition after 72 hrs by CCK-8 assay; format: functional; conditions: NCI-H1975, 72 h
How it was run: (§1)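 HeLa, MCF7, H1975, U937 and MDA-MB-231 kept in RPMI or DMEM with 10% FBS and 1% pen/strep at 37 °C, 5% CO2. Seeded at 400-800 cells/well in 384-well format, exposed to a concentration series or solvent control for 72 h. CCK-8 added, absorbance read at 450 nm, IC50 fitted from dose-response curves.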

HeLa = assay: Cytotoxicity against human HeLa cells assessed as cell growth inhibition after 72 hrs by CCK-8 assay; format: functional; how it was run: as §1
U-937 = assay: Cytotoxicity against human U937 cells assessed as cell growth inhibition after 72 hrs by CCK-8 assay; format: functional; conditions: U-937, 72 h; how it was run: as §1
MDA-MB-231 [2] = assay: Cytotoxicity against human MDA-MB-231 cells assessed as cell growth inhibition after 72 hrs by CCK-8 assay; format: functional; conditions: MDA-MB-231, 72 h; how it was run: as §1
MCF7 = assay: Cytotoxicity against human MCF7 cells assessed as cell growth inhibition after 72 hrs by CCK-8 assay; format: functional; conditions: MCF7, 72 h; how it was run: as §1
[3] = Half life in Sprague-Dawley rat at 5 mg/kg, iv by LC-MS analysis; format: ADME, organism-based; conditions: in vivo
[4] = Cmax in Sprague-Dawley rat at 5 mg/kg, iv measured up to 24 hrs by LC-MS analysis; format: ADME, organism-based; design: dose 5 mg/kg, route intravenous; conditions: in vivo
[5] = Tmax in Sprague-Dawley rat at 5 mg/kg, iv by LC-MS analysis; format: ADME, organism-based; conditions: in vivo
MDA-MB-231 [6] = assay: Antitumor activity against human MDA-MB-231 cells xenografted in nude SCID mouse assessed as tumor growth inhibition at 15 mg/kg, iv qd administered 4 days per week for 4 weeks; format: functional; conditions: MDA-MB-231, iv, read-out: TGI
How it was run: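 Female SCID nude mice, 6 weeks old, given 1 × 10^6 MDA-MB-231 cells into the lower left mammary fat pad. At 100–300 mm3 tumours, randomised to groups of n = 5 and dosed i.v. at 15 mg/kg or vehicle 4 days a week. Volume = L × W²/2; TGI = [1 − (T − T0)/(C − C0)] × 100 from mean volumes; body weight followed.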

[7] = AUC (0 to infinity) in Sprague-Dawley rat at 5 mg/kg, iv measured up to 24 hrs by LC-MS analysis; format: ADME, organism-based; design: dose 5 mg/kg, time infinity, route intravenous; conditions: in vivo
[8] = Toxicity in nude SCID mouse assessed as body weight loss at 15 mg/kg, iv qd administered 4 days per week for 4 weeks; format: organism-based; conditions: in vivo
How it was run: (§2)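 Female SCID nude mice (6 weeks) bearing MDA-MB-231 orthotopic tumours (1 × 10^6 cells in lower left mammary fat pad). Randomised at tumour volume 100–300 mm3 into vehicle or treatment groups (n = 5). Dosing 15 mg/kg i.v., 4 days a week. Vehicle elsewhere given as 2% DMSO, 4% EtOH, 4% castor oil, 90% water. Body weight and mortality recorded during treatment.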

[9] = Cmax in Sprague-Dawley rat at 25 mg/kg, po measured up to 24 hrs by LC-MS analysis; format: ADME, organism-based; design: dose 25 mg/kg, route oral; conditions: in vivo
[10] = Plasma clearance in Sprague-Dawley rat at 5 mg/kg, iv measured up to 24 hrs by LC-MS analysis; format: ADME, organism-based
[11] = target: T1, Nicotinamide phosphoribosyltransferase; assay: Inhibition of NAMPT in human MCF7 cells assessed as decrease in NAD production after 24 hrs by NAD/NADH Glo assay; format: cell-based
How it was run: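 MCF-7 cells serum-starved over 12 h, then treated with compound or vehicle for 24 h. Washed in ice-cold PBS, lysed in 1% DTAB in 0.2 N NaOH diluted 1:1 with PBS, frozen at -80 °C.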

[12] = Plasma clearance in Sprague-Dawley rat at 25 mg/kg, po measured up to 24 hrs by LC-MS analysis; format: ADME, organism-based
[13] = Ratio of Cmax in Sprague-Dawley rat to IC50 for NAMPT in human MCF7 cells; format: ADME, cell-based
[14] = Tmax in Sprague-Dawley rat at 25 mg/kg, po by LC-MS analysis; format: ADME, organism-based; conditions: in vivo
[15] = Oral bioavailability in Sprague-Dawley rat at 25 mg/kg measured up to 24 hrs by LC-MS analysis; format: ADME, organism-based; conditions: in vivo
[16] = Half life in Sprague-Dawley rat at 25 mg/kg, po by LC-MS analysis; format: ADME, organism-based; conditions: in vivo
[17] = Toxicity in nude SCID mouse assessed as mortality at 15 mg/kg, iv qd administered 4 days per week for 4 weeks; format: organism-based; conditions: in vivo; how it was run: as §2
[18] = AUC (0 to infinity) in Sprague-Dawley rat at 25 mg/kg, po measured up to 24 hrs by LC-MS analysis; format: ADME, organism-based; design: dose 25 mg/kg, route oral, time infinity; conditions: in vivo

T1 sequence (P43490 whole entry): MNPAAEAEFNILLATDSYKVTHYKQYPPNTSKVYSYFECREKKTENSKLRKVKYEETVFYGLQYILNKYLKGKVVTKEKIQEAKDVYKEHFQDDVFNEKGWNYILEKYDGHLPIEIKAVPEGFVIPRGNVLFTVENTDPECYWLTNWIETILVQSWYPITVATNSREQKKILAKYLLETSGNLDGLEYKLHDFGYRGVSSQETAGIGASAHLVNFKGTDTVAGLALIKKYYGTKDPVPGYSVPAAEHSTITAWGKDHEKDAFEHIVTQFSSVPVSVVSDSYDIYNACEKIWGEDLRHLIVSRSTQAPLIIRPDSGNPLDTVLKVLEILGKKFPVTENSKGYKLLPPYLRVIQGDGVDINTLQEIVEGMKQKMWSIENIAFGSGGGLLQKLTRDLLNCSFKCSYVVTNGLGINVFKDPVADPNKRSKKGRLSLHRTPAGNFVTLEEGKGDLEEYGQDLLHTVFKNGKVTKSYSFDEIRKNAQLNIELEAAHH

| Compound | IC50 [1] [nM] | GI50 (NCI-H1975) [nM] | GI50 (HeLa) [nM] | GI50 (U-937) [nM] | GI50 (MDA-MB-231 [2]) [nM] | GI50 (MCF7) [nM] | further results |
| --- | --- | --- | --- | --- | --- | --- | --- |
| COc1ccc(CCN(Cc2ccc(CCCCCNC(=O)/C=C/c3cccnc3)cc2)C(C)C)cc1 | 54.8 | 9.87 | 6.95 | 2.12 | 2.86 | 1.38 | – |
| CC(C)N(CCc1ccc(F)cc1)Cc1ccc(CCCCCNC(=O)/C=C/c2cccnc2)cc1 | 149 | 34.1 | 20.9 | 7.67 | 13.6 | 7.37 | – |
| CC(C)(C)OC(=O)N(CCc1c[nH]c2ccccc12)Cc1ccc(CCCNC(=O)/C=C/c2cccnc2)cc1 | 715 | 399 | 288 | 54.3 | 123 | 85.5 | – |
| CCCN(CCc1c[nH]c2ccccc12)Cc1ccc(CCCNC(=O)/C=C/c2cccnc2)cc1 | 544 | 109 | 55.7 | 28.1 | 36 | 23.8 | – |
| CC(C)N(CCc1c[nH]c2ccccc12)Cc1ccc(NCCCCCNC(=O)/C=C/c2cccnc2)cc1 | 25.3 | 1.61 | 0.5 | 0.25 | 0.15 | 0.13 | half-life [3]: 93 min; Cmax [4]: 3790 ng/mL; Tmax [5]: 1.98 min; inhibition in vivo at 15 mg/kg (MDA-MB-231 [6]): 73.8%; AUC(0-inf) [7]: 1710 ng·h/mL; Activity [8]: Non-Toxic; Cmax [9]: 108 ng/mL; clearance [10]: 49 mL/min/kg; IC50 [11]: 0.155 nM; CL/F [12]: 1140 mL/min/kg; Ratio [13]: 500; Tmax [14]: 2 h; bioavailability [15]: 4.4%; half-life [16]: 142 min; Activity [17]: Non-Toxic; AUC(0-inf) [18]: 374 ng·h/mL |
| CC(C)N(CCc1ccsc1)Cc1ccc(CCCCCNC(=O)/C=C/c2cccnc2)cc1 | 195 | 71.8 | 43.7 | 14.8 | 23.6 | 8.47 | – |
| O=C(/C=C/c1cccnc1)NCCCc1ccc(CN(CCO)CCc2c[nH]c3ccccc23)cc1 | 181 | 107 | 69.4 | 18.3 | 31.4 | 18.1 | – |
| Cc1[nH]c2ccccc2c1CCN(Cc1ccc(CCCCCNC(=O)/C=C/c2cccnc2)cc1)C(C)C | 120 | 13.3 | 7.93 | 1.58 | 3.03 | 1.67 | – |
| CC(C)N(CCc1c[nH]c2ccccc12)Cc1ccc(CNC(=O)/C=C/c2cccnc2)cc1 | 213 | 335 | 173 | 77.9 | 134 | 75.1 | – |
| O=C(/C=C/c1cccnc1)NCCCc1ccc(CNCCc2c[nH]c3ccccc23)cc1 | 1410 | 963 | 405 | 187 | 358 | 86.9 | – |
| O=C(/C=C/c1cccnc1)NCCCCC1CCN(C(=O)c2ccccc2)CC1 [DAPORINAD] | – | 3.95 | 1.34 | 0.36 | 0.78 | 0.29 | – |
| CC(=O)O[C@H]1C(=O)[C@@]2(C)[C@H]([C@H](OC(=O)c3ccccc3)[C@]3(O)C[C@H](OC(=O)[C@H](O)[C@@H](NC(=O)c4ccccc4)c4ccccc4)C(C)=C1C3(C)C)[C@]1(OC(C)=O)CO[C@@H]1C[C@@H]2O [PACLITAXEL] | – | 5.77 | 2.34 | 2.12 | 8.67 | 4.38 | – |

Source: ChEMBL document CHEMBL4425104, “Structure-Based Design of Potent Nicotinamide Phosphoribosyltransferase Inhibitors with Promising in Vitro and in Vivo Antitumor Activities” (J Med Chem, 2016)
